Compounds with a hit are over-represented: about 2.2% of the library has one in this group of screens.
SIRT5 inh = sirtuin-5 (human) deacylase inhibition; Q9NXA8; Purified SirT5, succinyl-peptide AMC, trypsin-coupled fluorescence; inhibition, % at 15 µM; 330,000 compounds, 1.1% hits; in the data active means inhibition above about 15%
Target sequence (Q9NXA8 whole entry, looked up): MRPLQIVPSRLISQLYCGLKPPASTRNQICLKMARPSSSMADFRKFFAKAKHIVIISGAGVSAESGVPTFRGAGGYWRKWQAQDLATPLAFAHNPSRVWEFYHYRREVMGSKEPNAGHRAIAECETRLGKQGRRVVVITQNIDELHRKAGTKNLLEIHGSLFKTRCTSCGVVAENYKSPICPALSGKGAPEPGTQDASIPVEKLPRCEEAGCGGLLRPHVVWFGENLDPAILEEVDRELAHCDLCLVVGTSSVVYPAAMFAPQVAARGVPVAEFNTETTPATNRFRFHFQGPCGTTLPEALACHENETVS
PGC1a acetyl inh = lowers PGC1a acetylation signal in U2OS cells. AlphaScreen anti-acetyl-lysine; with virally co-expressed GCN5 acetyltransferase. inhibition, % at 15.6 µM. 350,000 compounds, 0.17% hits;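 active means every replicate shows inhibition of at least 40%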;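 further: 0% = neutral control wells and 100% = positive control wells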
FGF22 binding = FGF22 (human) thermal shift binding; recombinant FGF22 thermal shift, SYPRO orange fluorescence; percent of sucrose octasulfate shift, DMSO zero; activity (Tm shift, normalised), % at 9.99 µM; 340,000 compounds, 1.5% hits; AID 651658;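 active means mean Tm shift, scaled 0 neutral to 100 positive control, at about 1.3% or above, every replicate too, limit read from the data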
Target sequence (Q9HCT0 whole entry, looked up): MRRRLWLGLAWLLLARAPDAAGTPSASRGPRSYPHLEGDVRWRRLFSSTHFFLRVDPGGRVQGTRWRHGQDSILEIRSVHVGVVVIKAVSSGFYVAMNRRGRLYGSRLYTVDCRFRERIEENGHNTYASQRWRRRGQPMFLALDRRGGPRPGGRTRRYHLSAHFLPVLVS
ERAP1 inh = blocks human ERAP1 aminopeptidase activity. recombinant ERAP1, Leu-AMC fluorescence, 60 min. 340,000 compounds, 0.15% hits. inhibition, % at 10.7 µM. Q9NZ08;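 active means mean replicate inhibition of at least 30%, or all replicates individually reaching that 30% level; inactive means mean below 30% and not every replicate reaching it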;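 further: 0% = neutral control wells and 100% = L-leucinethiol positive control wells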
FN deposition inh = fibronectin deposition inhibition; 350,000 compounds, 0.086% hits; AID 743247; inhibition, % at 12.6 µM; AH1F fibroblasts, Alexa488-fibronectin deposition fluorescence, overnight;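 active means mean inhibition across replicates of 30% or more, regardless of how many single replicates reach that level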;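 further: positive control wells lacked labelled fibronectin entirely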
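Material: AH1F fibroblasts assembling fluorescent fibronectin matrix; amount: 10000 AH1F cells/well; medium: DMEM, 2% serum; reagent: Alexa488-fibronectin, 24 nM final in well; dosing: single compound dose, delivered by pin transfer; incubation: 1 h adhesion, overnight exposure; detection: fluorescence after three HBSS washes, excitation 485 nm, emission 525 nm; measure: fibronectin deposition inhibition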
* marks the source's active call; other numbers are inactive results; . = no result shown; ! = not active in a repeat.

SMILES | SIRT5 inh | PGC1a acetyl inh | FGF22 binding | ERAP1 inh | FN deposition inh
C[C@@H]1CCCCO[C@@H](CN(C)C)[C@H](C)CN([C@@H](C)CO)C(=O)c2cc(NC(=O)Cc3ccccc3)ccc2O1 | . | 4 | . | . | .
CC(=O)Oc1ccc(C2=Cc3ccc(OC(C)=O)cc3OC2C)cc1 (stereo not given) | . | -42 | 43* | 3 | 14
COc1ccc(S(=O)(=O)Nc2ccc3c(c2)C(=O)N([C@@H](C)CO)C[C@H](C)[C@@H](CN(C)C(=O)Nc2c(C)noc2C)OCCCC[C@@H](C)O3)cc1 | 6 | 5 | 0 | 0 | 6
CC1CN(CCOCCSc2ccccc2)CC(C)O1 (stereo not given) | -3 | -9 | 43* | -2 | 6
CCCN1C[C@H](C)[C@@H](OC)CN(C)C(=O)c2ccc(NC(=O)C3CCC3)cc2OC[C@H]1C | -8 | -5 | 0 | -4 | 3
COc1ccc(C2/C(=C(/O)c3ccc(S(=O)(=O)N4CCOCC4)cc3)C(=O)C(=O)N2CCN2CCOCC2)cc1 (stereo not given) | 1 | . | 0 | 4 | 0
C[C@@H]1CCCCO[C@@H](CN(C)C(=O)c2ccccc2)[C@H](C)CN([C@@H](C)CO)C(=O)c2cc(NS(=O)(=O)c3cccs3)ccc2O1 | -5 | . | -1 | 1 | -14
CCCCCCN1C[C@H](O)[C@@H](n2cc(COC(=O)c3ccccc3)nn2)C[C@@H]1c1ccc(C)cc1 | -1 | -13 | 0 | . | 7
CSc1nc2c(c(=O)[nH]1)C(c1ccc(F)cc1)CC(=O)N2 (stereo not given) | -6 | -1 | 43* | -6 | 5
CO[C@H]1CN(C)C(=O)c2ccc(NC(=O)C3CC3)cc2OC[C@@H](C)N(CCc2ccccc2)C[C@H]1C | 5 | 11 | 0 | -3 | -1
COc1ccc(S(=O)(=O)Nc2ccc3c(c2)CC(=O)N([C@@H](C)CO)C[C@H](C)[C@@H](CN(C)Cc2ccc(C(F)(F)F)cc2)O3)cc1 | 16* | 1 | -1 | 0 | -13
CCOc1ccccc1NC(=O)C(NCC1(N2CCCCC2)CCCCC1)c1ccccc1 (stereo not given) | -8 | . | 44* | 2 | -2
CC(=O)Nc1ccc(N2C(=O)CSC2c2ccc([N+](=O)[O-])cc2)cc1 (stereo not given) | 27* | 5 | 0 | 0 | -2
CCN(CC)C(=O)c1ncn(C)c1C(=O)N(CC)CC | . | 2 | 0 | 107* | -9
OCCC1CN(Cc2cccn2-c2ccccn2)CCN1C1CCCCC1 (stereo not given) | -3 | . | 44* | 2 | 20
COc1ccccc1S(=O)(=O)N[C@@H]1CC[C@@H](CC(=O)NCc2cccc(F)c2)O[C@H]1CO | 2 | -9 | 0 | -1 | 11
O=C(C[C@@H]1C[C@H]2c3cc(NC(=O)NC4CCCC4)ccc3O[C@H]2[C@@H](CO)O1)NCc1ccncc1 | -1 | -2 | 0 | -1 | -8
O=C(NCCOc1ccccc1)C1CCCCC1 | -5 | 9 | 43* | 4 | -1
C[C@@H]1CN([C@@H](C)CO)C(=O)c2cccc(NC(=O)C3CC3)c2O[C@H]1CN(C)S(C)(=O)=O | -11 | 8 | 0 | 1 | .
COc1cccc(CN2CCCC(CNC(=O)c3ccc(F)cc3)C2)c1OC (stereo not given) | -5 | . | 43* | -3 | -1
CCC(=O)N1CC(=O)N2[C@H](CO)[C@H](c3ccc(C#CCc4ccccc4)cc3)[C@H]2C1 | -1 | -17 | . | 0 | .
CC(C)C#Cc1ccc([C@@H]2[C@@H](CO)N3C(=O)CN(C(=O)C4CCCCC4)C[C@H]23)cc1 | 1 | -11 | 1 | 0 | .
CCN(CC)C(C(=O)NC1CCCCC1)c1ccc(C)cc1 (stereo not given) | 0 | -1 | 43* | 4 | .
COc1ccc(-c2nn(-c3ccccc3)cc2CO)cc1 | . | 1 | . | . | .
O=C(/C=C/c1cccnc1)/C=C/c1cccnc1 | -5 | 81* | 0 | -2 | 5
SMILES | SIRT5 inh | PGC1a acetyl inh | FGF22 binding | ERAP1 inh | FN deposition inh
Cc1[nH]c2ccccc2c1CC#N | 2 | 9 | 0 | 0 | -2
O=S(=O)(N[C@H]1CC[C@H](CCn2cc(-c3cccnc3)nn2)O[C@H]1CO)c1ccc(Cl)cc1 | . | 3 | 0 | 0 | 0
CN(NS(=O)(=O)c1ccccc1)c1nc2ccccc2nc1C(F)(F)F | . | -9 | . | . | .
CC(C)NC(=O)Nc1ccc2c(c1)C(=O)N([C@@H](C)CO)C[C@H](C)[C@H](CN(C)C(=O)NC(C)C)OCCCC[C@@H](C)O2 | 24* | 3 | 1 | 1 | 11
Nc1ncnc2c1ncn2C1OC(CO)C(O)C1O (stereo not given) | -1 | . | 43* | -2 | -7
COc1ccc2c3c([nH]c2c1)[C@H](CO)N(C(=O)c1ccc(F)cc1)CC31CCN(C)CC1 | . | -3 | 0 | 0 | .
O=C(N/N=C/c1cccc2ccccc12)c1cccs1 | 18* | . | 0 | 0 | 6
Cc1ccc(S(=O)(=O)N2c3ccc(S(N)(=O)=O)cc3CC2C)cc1 (stereo not given) | -1 | . | 44* | 3 | 6
CN1CCN(C(=O)c2ccc(C(F)(F)F)cc2)CC1 | 6 | -5 | 42 | 0 | 11
COc1ccc(NC(=O)N2CC(=O)N3[C@H](CO)[C@H](c4ccc(-c5ccccc5)cc4)[C@@H]3C2)cc1 | 0 | 2 | . | 0 | .
COc1ccc(NC(=O)Nc2ccc3c(c2)C(=O)N([C@H](C)CO)C[C@@H](C)[C@@H](CN(C)Cc2ccc(-c4ccccc4)cc2)O3)cc1 | 19* | -11 | -1 | -2 | .
O=C(N1CCOCC1)C1(c2ccc(Cl)cc2)CCCC1 | . | -22 | . | . | .
C[C@H]1CN([C@@H](C)CO)C(=O)Cc2cc(NS(C)(=O)=O)ccc2O[C@H]1CN(C)CC1CC1 | 3 | 16 | . | 4 | .
CC(C)(C)C(=O)Nc1nc2c(s1)COc1ccccc1-2 | 13 | . | 0 | 5 | 4
C[C@H]1CN([C@@H](C)CO)S(=O)(=O)c2ccc(-c3ccc(F)cc3)cc2O[C@H]1CN(C)C(=O)C1CCCCC1 | 9 | -3 | 0 | -3 | -18
O=C(Nc1nccs1)c1ccccn1 | -5 | . | 43* | 2 | -2
COc1ccc(NC(=O)Nc2ccc3c(c2)C(=O)N([C@H](C)CO)C[C@H](C)[C@H](CN(C)CC2CC2)OCCCC[C@H](C)O3)cc1 | 2 | 17 | 0 | 1 | -1
C[C@H]1CN([C@@H](C)CO)S(=O)(=O)c2ccc(/C=C/c3ccccc3)cc2O[C@H]1CN(C)Cc1ccccc1 | 22* | 1 | 0 | 1 | .
CC(=O)c1ccc(NC(=O)CN2C(=O)/C(=C/C=C/c3ccccc3)SC2=S)cc1 | -4 | 3 | 1.4* | -5 | .
O=C(/C=C/NNC(=O)c1ccc(Cl)cc1)c1ccccc1 | -6 | . | 44* | 1 | 1

Assay outcomes deposited in PubChem BioAssay by Broad Institute.
